The RNAGym collection of RNA variant scans (doi:10.1038/s41586-018-0170-7)

B1: tRNA (parent)
chain: GUUCCGUUGGCGUAAUGGUAACGCGUCUCCCUCCUAAGGAGAAGACUGCGGGUUCGAGUCCCGUACGGAACG

Variants of: B1
Assay: yeast fitness, log relative to wild type (ln ratio); higher = fitter; tRNA-Arg(CCU), competitive growth, 37 C, 1 M NaCl
Outline: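 Fitness is the natural log of a genotype's generation count divided by that of the wild type. A combinatorial library of tRNA-Arg(CCU) variants sat on a HIS3 centromeric plasmid in BY4742 lacking the chromosomal gene, from two independent transformations. Pools grew 4 generations in SC-HIS at 30 °C, then ~6.5 generations (~26.5 h) in SC-HIS 1M NaCl at 37 °C, with three outputs per input. Generations came from OD-scaled log2 output/input frequency, inverse-variance weighted across replicates, with variants counted by 125 bp paired-end Illumina sequencing.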

Going from GUUCCUUUGGCGUAAUGGUAACGCGUCUCCCUCCUAAGGAGACGAUUGCGGGUUCGAGUCCCGUAAGGGGUG to GUUCCUUUGGCGUAAUGGUAACGCGUCUCCCUCCUAAGGAGACGACUGCGGGUUCGAGUCCCGUACGGAGCG, the “yeast fitness (ln)” value falls from -0.167 to -0.296.

First: GUUCCUUUGGCGUAAUGGUAACGCGUCUCCCUCCUAAGGAGACGACUGCGGGUUCGAGUCCCGUACGGAUCG
Second: GUUCCUUUGGCGUAAUGGUAACGCGUCUCCCUCCUAAGGAGACGAUUGCGGGUUCGAGUCCCGUACGGAUUG
The “yeast fitness (ln)” value of the first is higher: -0.164 for the first, -0.225 for the second.

Going from GUUCCUUUGGCGUAAUGGUAACGCGUCUCCCUCCUAAGGAGACGAUUGCGGGUUCGAGUCCCGUAUGGAACG to GUUCCUUUGGCGUAAUGGUAACGCGUCUCCCUCCUAAGGAGACGAUUGCGGGUUCGAGUCCCGUAAGGAACG, the “yeast fitness (ln)” value rises from -0.258 to -0.00135.

Compared with GUUCCUUUGGCGUAAUGGUAACGCGUCUCCCUCCUAAGGAGAAGACUGCGGGUUCGAGUCCCGUACGGAACG, GUUCCAUUGGCGUAAUGGUAACGCGUCUCCCUCCUAAGGAGAAGACUGCGGGUUCGAGUCCCGUAUGGGAUG is lower in “yeast fitness (ln)” value: -0.0403 for the first, -0.085 for the second.

Going from GUUCCAUUGGCGUAAUGGUAACGCGUCUCCCUCCUAAGGAGAAGAUUGCGGGUUCGAGUCCCGUAUGGGGCG to GUUCCAUUGGCGUAAUGGUAACGCGUCUCCCUCCUAAGGAGAAGAUUGCGGGUUCGAGUCCCGUAUGGGUCG, the “yeast fitness (ln)” value falls from -0.0235 to -0.202.

First: GUUCCAUUGGCGUAAUGGUAACGCGUCUCCCUCCUAAGGAGAAGACUGCGGGUUCGAGUCCCGUAUGGAACG
Second: GUUCCAUUGGCGUAAUGGUAACGCGUCUCCCUCCUAAGGAGAAGACUGCGGGUUCGAGUCCCGUAAGGAACG
The “yeast fitness (ln)” value of the first is higher: -0.0046 for the first, -0.163 for the second.

Compared with GUUCCAUUGGCGUAAUGGUAACGCGUCUCCCUCCUAAGGAGAAGAUUGCGGGUUCGAGUCCCGUAUGGAUCG, GUUCCAUUGGCGUAAUGGUAACGCGUCUCCCUCCUAAGGAGAAGAUUGCGGGUUCGAGUCCCGUAUGGAGCG is lower in “yeast fitness (ln)” value: -0.00103 for the first, -0.0166 for the second.

Going from GUUCCAUUGGCGUAAUGGUAACGCGUCUCCCUCCUAAGGAGAAGAUUGCGGGUUCGAGUCCCGUAUGGAACG to GUUCCUUUGGCGUAAUGGUAACGCGUCUCCCUCCUAAGGAGACGAUUGCGGGUUCGAGUCCCGUACGGGUUG, the “yeast fitness (ln)” value falls from 0.00319 to -0.438.

First: GUUCCAUUGGCGUAAUGGUAACGCGUCUCCCUCCUAAGGAGAAGAUUGCGGGUUCGAGUCCCGUAUGGGACG
Second: GUUCCUUUGGCGUAAUGGUAACGCGUCUCCCUCCUAAGGAGACGAUUGCGGGUUCGAGUCCCGUAAGGGUUG
The “yeast fitness (ln)” value of the first is higher: -0.0205 for the first, -0.314 for the second.

Going from GUUCCUUUGGCGUAAUGGUAACGCGUCUCCCUCCUAAGGAGACGACUGCGGGUUCGAGUCCCGUACGGAGUG to GUUCCAUUGGCGUAAUGGUAACGCGUCUCCCUCCUAAGGAGAAGACUGCGGGUUCGAGUCCCGUAUGGGUUG, the “yeast fitness (ln)” value falls from -0.249 to -0.447.

First: GUUCCAUUGGCGUAAUGGUAACGCGUCUCCCUCCUAAGGAGAAGACUGCGGGUUCGAGUCCCGUAAGGAGCG
Second: GUUCCAUUGGCGUAAUGGUAACGCGUCUCCCUCCUAAGGAGAAGACUGCGGGUUCGAGUCCCGUAAGGAUCG
The “yeast fitness (ln)” value of the first is higher: -0.0871 for the first, -0.158 for the second.

First: GUUCCUUUGGCGUAAUGGUAACGCGUCUCCCUCCUAAGGAGACGACUGCGGGUUCGAGUCCCGUACGGGAUG
Second: GUUCCAUUGGCGUAAUGGUAACGCGUCUCCCUCCUAAGGAGAAGACUGCGGGUUCGAGUCCCGUAAGGAUUG
The “yeast fitness (ln)” value of the first is lower: -0.389 for the first, -0.241 for the second.

Going from GUUCCAUUGGCGUAAUGGUAACGCGUCUCCCUCCUAAGGAGAAGAUUGCGGGUUCGAGUCCCGUAAGGAUUG to GUUCCAUUGGCGUAAUGGUAACGCGUCUCCCUCCUAAGGAGAAGAUUGCGGGUUCGAGUCCCGUAUGGGUUG, the “yeast fitness (ln)” value falls from -0.211 to -0.35.

Compared with GUUCCAUUGGCGUAAUGGUAACGCGUCUCCCUCCUAAGGAGAAGACUGCGGGUUCGAGUCCCGUAUGGGGUG, GUUCCUUUGGCGUAAUGGUAACGCGUCUCCCUCCUAAGGAGACGAUUGCGGGUUCGAGUCCCGUAAGGAAUG is higher in “yeast fitness (ln)” value: -0.41 for the first, -0.0527 for the second.

Going from GUUCCUUUGGCGUAAUGGUAACGCGUCUCCCUCCUAAGGAGACGAUUGCGGGUUCGAGUCCCGUACGGAGCG to GUUCCUUUGGCGUAAUGGUAACGCGUCUCCCUCCUAAGGAGACGAUUGCGGGUUCGAGUCCCGUACGGAUCG, the “yeast fitness (ln)” value falls from -0.164 to -0.173.

Going from GUUCCAUUGGCGUAAUGGUAACGCGUCUCCCUCCUAAGGAGAAGACUGCGGGUUCGAGUCCCGUAAGGGGUG to GUUCCAUUGGCGUAAUGGUAACGCGUCUCCCUCCUAAGGAGAAGAUUGCGGGUUCGAGUCCCGUAAGGAAUG, the “yeast fitness (ln)” value falls from -0.163 to -0.349.

First: GUUCCAUUGGCGUAAUGGUAACGCGUCUCCCUCCUAAGGAGAAGACUGCGGGUUCGAGUCCCGUAUGGAUCG
Second: GUUCCAUUGGCGUAAUGGUAACGCGUCUCCCUCCUAAGGAGAAGACUGCGGGUUCGAGUCCCGUAUGGAGCG
The “yeast fitness (ln)” value of the first is lower: -0.0184 for the first, -0.00631 for the second.

Going from GUUCCAUUGGCGUAAUGGUAACGCGUCUCCCUCCUAAGGAGAAGACUGCGGGUUCGAGUCCCGUAUGGAAUG to GUUCCUUUGGCGUAAUGGUAACGCGUCUCCCUCCUAAGGAGACGACUGCGGGUUCGAGUCCCGUACGGAUUG, the “yeast fitness (ln)” value falls from -0.0335 to -0.287.

First: GUUCCAUUGGCGUAAUGGUAACGCGUCUCCCUCCUAAGGAGAAGACUGCGGGUUCGAGUCCCGUAUGGGGCG
Second: GUUCCAUUGGCGUAAUGGUAACGCGUCUCCCUCCUAAGGAGAAGACUGCGGGUUCGAGUCCCGUAUGGGUCG
The “yeast fitness (ln)” value of the first is higher: -0.0412 for the first, -0.335 for the second.
